Bioassay records as filed in PubChem BioAssay.
Sampled rows, rich in hits. Any-hit rate of the full collection: about 2.5%.
dFosB act-1 = activators of delta FosB homodimer, primary screen, biochemical, fluorescence polarization, TAMRA-CDK5 oligo, single point. Protein FosB (Mus musculus), P13346. purified delta FosB; percent of positive-control signal above neutral wells. activation, % at 25 µM. 340,000 compounds, 0.99% hits;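 active = mean activation above about 17%, with every replicate also reaching it, limit read from the data, passing the limit was not always enough; inconclusive = only one of the two conditions met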
DYRK1A inh = rat Dyrk1A kinase inhibitors, primary screen, biochemical, single point, plate reader | Dual specificity tyrosine-phosphorylation-regulated kinase 1A (Rattus norvegicus), Q63470 | ADP-Glo luminescence, NFATc1 peptide | inhibition, % at 12.5 µM | 310,000 compounds, 0.43% hits
NSD2 inh = NSD2 histone methyltransferase inhibitors, primary screen, biochemical, AlphaScreen, single concentration, set 2 | AID 743445, 2014 | inhibition, % at 12.5 µM | 310,000 compounds, 0.54% hits | NSD2 peptide methylation, 120 min
CDK5 inh = inhibitors of human CDK5/p35 kinase, primary screen, biochemical, single concentration; Cyclin-dependent kinase 5 (Homo sapiens) + Cyclin-dependent kinase 5 activator 1 (Homo …; Recombinant CDK5/p35, ADP-Glo luminescence, 60 min; inhibition, % at 10 µM; 330,000 compounds, 0.01% hits;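 active = highest replicate inhibition of at least 50% and at least 75% of replicates reaching 50%; inconclusive = only one of the two criteria met; inactive = both criteria failed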
SR-BI uptake up = activators of SR-BI mediated DiI-HDL uptake, primary screen, ldlA[mSR-BI] CHO cells, DiI fluorescence; 320,000 compounds, 0.096% hits; 3 h; 100 = double the neutral-control signal; activation, % at 12.5 µM;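 active = mean replicate activation of at least 60% and every replicate at or above 60%; inconclusive = mean or all-replicate condition met, but not both; inactive = mean below 60% and not all replicates reaching 60%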
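system = CHO ldlA[mSR-BI] cells, LDL receptor-null, SR-BI overexpressing | medium = Ham's F12 with 0.5% BSA, HEPES 25 mM, pH 7.4 | probe or stimulus = DiI-HDL 10 µg/mL | compound dosing = single-point compound dose | incubation = compound exposure 3 h, 37 °C | technique = DiI fluorescence, bottom read | read-out = cell-associated DiI fluorescence as measure of HDL uptake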
SR-BI HDL uptake = inhibitors of SR-BI mediated HDL lipid uptake, primary screen, ldlA[mSR-BI] cells, fluorescence, single point; inhibition, % at 12.5 µM; Scavenger receptor class B member 1 (Mus musculus), Q61009; 320,000 compounds, 0.96% hits; AID 488896, 2010; ldlA[mSR-BI] CHO cells, DiI-HDL uptake fluorescence, 3 h;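 active = mean replicate inhibition of at least 70% and a set share of replicates each scoring 70 or more; inconclusive = meets just one of the two criteria; inactive = fails both criteria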
Target sequence (Q61009 whole entry, looked up): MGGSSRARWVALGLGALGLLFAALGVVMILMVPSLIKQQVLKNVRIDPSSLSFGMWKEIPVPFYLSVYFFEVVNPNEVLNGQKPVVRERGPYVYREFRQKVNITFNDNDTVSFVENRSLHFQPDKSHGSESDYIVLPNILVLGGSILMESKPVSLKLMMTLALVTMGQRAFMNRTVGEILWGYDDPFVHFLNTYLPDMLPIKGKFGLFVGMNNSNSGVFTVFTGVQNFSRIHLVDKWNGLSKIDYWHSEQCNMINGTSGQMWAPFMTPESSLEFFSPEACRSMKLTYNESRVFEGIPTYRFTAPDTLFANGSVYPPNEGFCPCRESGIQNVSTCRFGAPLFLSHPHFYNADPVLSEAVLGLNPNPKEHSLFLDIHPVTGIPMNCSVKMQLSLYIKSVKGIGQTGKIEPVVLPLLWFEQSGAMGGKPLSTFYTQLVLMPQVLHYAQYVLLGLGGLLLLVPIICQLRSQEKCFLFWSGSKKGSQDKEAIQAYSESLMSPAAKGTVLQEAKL
dFosB act-2 = activators of mouse delta FosB DNA binding, confirmation, biochemical, fluorescence polarization, TAMRA-CDK5 oligo, cherry-picked samples. 2,400 tested, under 10 active. activation, % at 24.9 µM. purified delta FosB; normalised: neutral wells 0, positive control 100. shares compounds with dFosB act-1;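 active = highest replicate activation at or above 34% and every replicate reaching that threshold; inconclusive = meets only one of the two criteria; inactive = meets neither criterion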;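 also: higher polarization means more probe DNA bound by delta FosB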
Each line names hits and unclear results; the compound was inactive in the other large screens (follow-up assays come after a bar, where shown). Rule as the data show it, unless noted: active = inhibition above about 50%; inactive = the rest.

O=C(Cc1ccccc1)NNC1CC(=O)N(c2ccc(Cl)cc2)C1=O (stereo unspecified)	none
CCc1ccc(CNC(=O)CCn2nc(C)c3c(C)n(-c4ccccc4)nc3c2=O)cc1	dFosB act-1 73 | dFosB act-2 inactive
COc1ccc(Cn2c(SCc3ccccc3C)nc3cc(OC)c(OC)cc3c2=N)cc1	dFosB act-1 45 | dFosB act-2 inactive
O=C(COC(=O)c1cc(=O)[nH]c2ccccc12)Nc1ccc(Cl)cn1	dFosB act-1 19 | dFosB act-2 inactive
COCCn1ccc2c(OCC(=O)NCCc3ccccc3)cccc2c1=O	none
COc1ccc(/C=N/n2cnc3c([nH]c4ccc(C)cc43)c2=O)cc1CN1CCCC1	dFosB act-1 42 (no result: SR-BI uptake up, SR-BI HDL uptake) | dFosB act-2 inactive
OCCCCCN=c1cc(-c2ccccc2)oc2ccc(Cl)cc12	dFosB act-1 21 | dFosB act-2 inactive
CC(=O)c1sc(NC(=O)c2ccc(C)c(C)c2)nc1C	dFosB act-1 23.5 | dFosB act-2 inactive
O=[N+]([O-])c1ccc(/C=N/Nc2nc(NCc3ccccc3)nc(N3CCOCC3)n2)cc1	dFosB act-1 27 | dFosB act-2 inactive
CCOc1cc(/C=C2/SC(=S)NC2=O)ccc1OC(=O)c1ccco1	none
O=c1[nH]c(/C(Cl)=C/c2c(F)cccc2Cl)nc2cc(Cl)ccc12	none
COc1cccc(C(=O)Nc2ccc3c(c2)C(=O)NC3=O)c1	dFosB act-1 23.2 (no result: NSD2 inh, SR-BI uptake up, SR-BI HDL uptake) | dFosB act-2 inactive
COc1cc(OC)c(/C=N/NC(=O)c2ccc(NC(C)=O)cc2)cc1Br	dFosB act-1 27.5, SR-BI HDL uptake inconclusive | dFosB act-2 inactive
Cc1ccc(S(=O)(=O)Nc2ccc(NC(=O)Nc3ccc(F)cc3F)cc2)cc1	dFosB act-1 20.2 | dFosB act-2 inactive
COc1ccccc1-c1cc(C(=O)Nc2ccc(F)cc2F)no1	dFosB act-1 25 | dFosB act-2 inactive
O=C(NNC(=O)c1cc(Br)c(Br)s1)c1csc(N2CCOCC2)n1	dFosB act-1 44 | dFosB act-2 inactive
COc1cc(/C=C/C(=O)OCC(=O)NCC(=O)Nc2cccc(C)c2C)ccc1OC(F)F	dFosB act-1 20 (no result: DYRK1A inh, SR-BI uptake up) | dFosB act-2 inactive
O=C(COc1ncnc2ccc(Br)cc12)NCc1ccco1	dFosB act-1 22 | dFosB act-2 inactive
COc1ccc(N(CC(=O)NC2CCCC2)S(=O)(=O)c2ccc(NC(C)=O)cc2)cc1	none (no result: SR-BI uptake up, SR-BI HDL uptake)
CCOC(=O)C1=C(CC)Nc2ccccc2N/C1=N\S(=O)(=O)c1ccccc1OC	none
Cc1ccc(C)c2c1[nH]c1ccc([N+](=O)[O-])cc12	dFosB act-1 21 | dFosB act-2 inactive
O=C(NCC1CCCO1)c1ccc2c(c1)N(Cc1ccc(F)cc1)CCS2 (stereo unspecified)	none
O=C(COc1ccc(Cl)cc1)Nc1ccc(NC(=O)c2ccco2)cc1	dFosB act-1 25.2 (no result: SR-BI uptake up, SR-BI HDL uptake) | dFosB act-2 inactive
O=C(Nc1ccc(Br)cn1)c1cccc(-c2cc3ccccc3oc2=O)c1	dFosB act-1 34 | dFosB act-2 inactive
CCc1ccccc1NC(=O)c1cc(C)nn1-c1ccccc1	none (no result: dFosB act-1, DYRK1A inh, CDK5 inh, SR-BI uptake up, SR-BI HDL uptake)
O=C1c2ccccc2C(=O)N1Cc1nc2ccccc2c(=O)n1CCCn1ccnc1	none (no result: NSD2 inh)
COc1ccc(-c2cc(C(=O)Nc3ccccc3N3CCOCC3)c3ccccc3n2)cc1OC	dFosB act-1 27 (no result: NSD2 inh) | dFosB act-2 inactive
CCCNC(=O)C1(C)CCN1C(=O)Cc1ccc(C(C)(C)C)cc1 (stereo unspecified)	none (no result: dFosB act-1, DYRK1A inh, CDK5 inh, SR-BI uptake up, SR-BI HDL uptake)
COc1cc2nc(SCc3ccc(F)cc3)n(Cc3cccs3)c(=N)c2cc1OC	none
CCN(CC)S(=O)(=O)c1cccc(NC(=O)CN2C(=O)NC3(CCC(C)CC3)C2=O)c1 (stereo unspecified)	none
COc1cc(-c2cc(C(=O)Nc3cc(S(=O)(=O)N4CCOCC4)ccc3C)c3ccccc3n2)cc(OC)c1OC	dFosB act-1 43.5 | dFosB act-2 inactive
Cc1cc(C)c(NC(=O)Nc2ccccc2C)c(Cl)c1	dFosB act-1 20 (no result: SR-BI uptake up, SR-BI HDL uptake) | dFosB act-2 inactive
COc1ccc(CC(=O)OCC(=O)Nc2ccc(C(=O)Nc3ccc(OC)cc3)cc2)cc1	dFosB act-1 22.4 | dFosB act-2 inactive
C[C@@H](N)C(=O)Nc1ccc(Cl)cc1C(=O)c1ccc[nH]1	none (no result: dFosB act-1, DYRK1A inh, CDK5 inh, SR-BI uptake up, SR-BI HDL uptake)
CCOC(=O)CCCCCC(=O)Nc1ccc2c(c1)CC(=O)N([C@@H](C)CO)C[C@@H](C)[C@@H](CN(C)C(=O)Nc1ccc(C(F)(F)F)cc1)O2	none (no result: NSD2 inh)
COc1ccc(/C=N/NC(=O)c2cccnc2)cc1	none
O=C(C[C@H]1C/C=C\CC[C@@H](Cc2ccc(F)cc2)C(=O)O[C@@H](c2ccccc2)CNC1=O)N[C@@H](CO)Cc1ccccc1	dFosB act-1 116 (no result: NSD2 inh) | dFosB act-2 inactive
OC[C@@H]1CN(CCN2CCOCC2)C[C@H](n2cnc3c(NCc4ccco4)ncnc32)O1	none (no result: dFosB act-1, DYRK1A inh, CDK5 inh, SR-BI uptake up, SR-BI HDL uptake)
COc1ccc2nc(-c3ccccc3)cc(C(=O)OCC(=O)NC3CC3)c2c1	none
CCOC(=O)N1CCN(S(=O)(=O)c2ccc(C(=O)Nc3nc4ccccc4s3)cc2)CC1	dFosB act-1 23 | dFosB act-2 inactive
CCCn1c(=S)[nH]c2cc(C(=O)N3CCc4ccccc43)ccc2c1=O	dFosB act-1 50.2 | dFosB act-2 inactive
COc1ccc(-n2nc(C(=O)Nc3ccc(OC)c(OC)c3)c3c4ccccc4n(C)c3c2=O)cc1	dFosB act-1 27, SR-BI HDL uptake inconclusive | dFosB act-2 inactive
CC(C)c1ccc(N(C(=O)c2snc(C(N)=O)c2N)C(C(=O)NC2CCCC2)c2ccncc2)cc1 (stereo unspecified)	dFosB act-1 40.2 (no result: SR-BI uptake up, SR-BI HDL uptake) | dFosB act-2 inactive
Cc1ccc(CSc2nnc(NC(=O)Cn3cnc4ccccc4c3=O)s2)cc1	dFosB act-1 31.0 | dFosB act-2 inactive
COc1ccc(C(CNC(=O)c2oc3ccc(Cl)cc3c2C)N2CCCCC2)cc1 (stereo unspecified)	dFosB act-1 23 | dFosB act-2 inactive
